One may read the IC50 as the concentration that gives 50% inhibition. A lower IC50 goes with greater potency in that assay.

The values that follow come from ChEMBL document CHEMBL1134785, “Synthesis and biological evaluation of prostaglandin-F alkylphosphinic acid derivatives as bone anabolic agents for the treatment of osteoporosis” (J Med Chem, 2001).

Assay [1] concerns the target T1, Prostaglandin D2 receptor (Homo sapiens, UniProt Q13258).
T1 sequence (Q13258 whole entry): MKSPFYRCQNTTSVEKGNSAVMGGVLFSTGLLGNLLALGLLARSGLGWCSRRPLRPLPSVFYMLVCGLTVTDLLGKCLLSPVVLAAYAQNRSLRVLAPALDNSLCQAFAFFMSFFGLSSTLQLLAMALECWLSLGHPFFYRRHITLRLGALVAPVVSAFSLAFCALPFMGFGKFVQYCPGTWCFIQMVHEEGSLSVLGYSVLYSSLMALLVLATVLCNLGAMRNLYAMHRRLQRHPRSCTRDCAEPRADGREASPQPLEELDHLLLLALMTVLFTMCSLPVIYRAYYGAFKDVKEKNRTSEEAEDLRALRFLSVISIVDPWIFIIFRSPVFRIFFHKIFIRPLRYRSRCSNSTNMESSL
The assay is described as follows: In vitro binding at DP human prostaglandin receptor using [3H]- PGD-2 as radioligand. The procedure, abridged: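 hDP stably expressed in HEK-293 cells, collected 4-5 days after seeding. Membranes made by lysis and 100000g spin, then taken up at 1 mg protein/mL in TME buffer at pH 7.4. Competition binding used 5 nM [3H]PGD2, read by filtration and scintillation counting.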

In assay [2] the test system is Rattus norvegicus. Put plainly: Periosteal mineralizing surface (%) measured Histomorphometrically after a dose of 3000 ug/kg in tibial diaphysis. It counts as functional. A digest of the protocol:
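Rats on natural chow (1.46% Ca) were bilaterally ovariectomized at 6 months and left untreated for 60 days. They then received once-daily subcutaneous doses for 60 days, with vehicle of acetate-buffered saline, methylcellulose and polysorbate. Xylenol orange (90 mg/kg) was given before treatment and calcein (10 mg/kg) 14 and 4 days before sacrifice. Tibiae were analysed by fluorescent histomorphometry, 6-8 rats/group, ANOVA/LSD vs vehicle.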

Assay [3] has as its system Rattus norvegicus. The assay is described as follows: Periosteal mineral apposition rate ([…]) measured Histomorphometrically after a dose of 30 ug/kg in tibial diaphysis. The assay is classed as functional. A digest of the protocol: (§1)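 Six-month-old rats, bilaterally ovariectomized, 6-8 per group, on natural chow. After 60 days they received once-daily subcutaneous dosing for 60 days at 0.01–3.0 mg/kg. Vehicle was acetate-buffered saline with methylcellulose and polyoxyethylenesorbitan monooleate. Labels were xylenol orange 90 mg/kg before treatment and calcein 10 mg/kg 14 and 4 days before sacrifice. Tibial histomorphometry was read under fluorescent light, with ANOVA/LSD versus vehicle.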

For assay [4], the system named is Rattus norvegicus. The assay is described as follows: Mineral apposition rate ([…])bone measured Histomorphometrically after a dose of 30 ug/kg in tibial diaphysis. It counts as functional. The procedure, abridged: as §1
The subject of assay [5] is Rattus norvegicus. Put plainly: Bone formation rate/bone volume (%/year) bone measured histomorphometrically after a dose of 100 ug/kg in proximal tibial metaphysis. The note with it: at 100 µg/kg. The assay is classed as functional.
Assay [6] has as its target T2, Prostaglandin E2 receptor EP1 subtype (Homo sapiens, UniProt P34995).
T2 sequence (P34995 whole entry): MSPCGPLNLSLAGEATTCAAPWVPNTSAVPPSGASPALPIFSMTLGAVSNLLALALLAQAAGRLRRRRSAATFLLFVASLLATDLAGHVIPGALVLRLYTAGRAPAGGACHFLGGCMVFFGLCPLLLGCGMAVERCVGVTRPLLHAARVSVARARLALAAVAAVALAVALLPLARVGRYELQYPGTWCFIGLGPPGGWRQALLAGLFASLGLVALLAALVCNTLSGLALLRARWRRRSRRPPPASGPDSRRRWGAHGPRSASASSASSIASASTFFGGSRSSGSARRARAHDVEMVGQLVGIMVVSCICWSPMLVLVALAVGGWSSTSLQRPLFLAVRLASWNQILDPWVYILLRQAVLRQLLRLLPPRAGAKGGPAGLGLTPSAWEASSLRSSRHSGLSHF
Put plainly: In vitro binding at EP1 human prostaglandin receptor using [3H]PGE-2 as radioligand. A digest of the protocol: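 hEP1 transiently expressed in COS-7 cells by the hFP transfection and membrane protocol, with membranes in TME buffer pH 6.0. Competition binding used 5 nM [3H]PGE2, 1 h at 23 °C, filtration and scintillation counting.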

Assay [7] concerns Rattus norvegicus. Put plainly: Marrow area (mm) measured Histomorphometrically after a dose of 300 ug/kg in tibial diaphysis. It counts as functional. A digest of the protocol:
as §1

In assay [8] the test system is Rattus norvegicus. Put plainly: connectivity density (mm-3) using micro Computed Tomography(CT) after a does of 3000 ug/kg in Vertebral Bone. It counts as functional. A digest of the protocol:
(§2)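 Rats were ovariectomized at 6 months of age and, after 60 days, dosed subcutaneously once daily for 60 days, with vehicle of acetate-buffered saline, methylcellulose and polysorbate. At necropsy the fifth lumbar vertebra was scanned by micro-CT to obtain cancellous architecture. Groups were 6-8 rats; results were compared to vehicle by ANOVA with least significant difference test.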

The subject of assay [9] is Rattus norvegicus. Put plainly: Bone Volume /Tissue Volume (%)measured using micro Computed Tomography(CT) after a dose of 10 ug/kg in Vertebral Bone. The settings on record: at 10 µg/kg. It counts as functional.
The test system of assay [10] is Rattus norvegicus. Put plainly: Trabecular no (mm)measured Histomorphometrically after a dose of 10 ug/kg in proximal tibial metaphysis. The assay is classed as functional, Trabecula. The procedure, abridged:
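Six-month-old rats were ovariectomized, and 60 days later daily subcutaneous dosing began for 60 days, with vehicle of acetate-buffered saline, methylcellulose and polysorbate. Xylenol orange (90 mg/kg) labelled bone pre-treatment and calcein (10 mg/kg) 14 and 4 days pre-sacrifice. Histomorphometry covered the proximal tibial metaphysis 1-4 mm distal to the growth plate-metaphyseal junction. Groups were 6-8 rats, compared by ANOVA/LSD vs vehicle.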

Assay [11] deals with Rattus norvegicus. The assay is described as follows: Marrow area (mm) measured Histomorphometrically after a dose of 1000 ug/kg in tibial diaphysis. It counts as functional. The procedure, abridged: as §1
The subject of assay [12] is Rattus norvegicus. Put plainly: Bone formation rate/bone volume (%/year)bone measured Histomorphometrically after a dose of 300 ug/kg in proximal tibial metaphysis. The settings on record: at 300 µg/kg. It counts as functional.
Assay [13] concerns Rattus norvegicus. Put plainly: Derived trabecular thickness (um) measured using micro Computed Tomography(CT) after a dose of 300 ug/kg in Vertebral Bone. It counts as functional, Trabecula. The procedure, abridged:
(§3)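 Micro-CT of the fifth lumbar vertebra, measuring cancellous bone volume and architecture. Rats were 6 months old, OVX 60 days before treatment, then dosed daily for 60 days. Test-agent doses were 10–3000 µg/kg, given as a once-daily subcutaneous injection; 6 mg/kg/day was given to the positive-control group. Groups were compared with vehicle by ANOVA plus LSD test.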

Assay [14] deals with Rattus norvegicus. Put plainly: connectivity density (mm-3) using micro Computed Tomography(CT) after a does of 300 ug/kg in Vertebral Bone. It counts as functional. A digest of the protocol: as §2
Assay [15] concerns Rattus norvegicus. The assay is described as follows: Directly measured thickness(um) using micro Computed Tomography(CT) after a dose of 100 ug/kg in Vertebral Bone. It counts as functional. The procedure, abridged: as §3

With `CP(=O)(O)CCC/C=C\C[C@@H]1[C@@H](/C=C/[C@@H](O)COc2ccccc2)[C@H](O)C[C@@H]1O`, the IC50 in assay [1] and in assay [6] was greater than 10 µM in each case. Also, in the assay with Rattus norvegicus [2], the Periosteal mineralizing surface was found to be 11.109%. The Periosteal mineral apposition rate in the assay with Rattus norvegicus [3] was 0.31 µm/day. In addition, the Mineral apposition rate with Rattus norvegicus [4] was determined as 0.88 µm/day. Besides, the Activity in the assay with Rattus norvegicus [5] is reported as 320.16%; in the assay with Rattus norvegicus [9], 31.04%; in the assay on Rattus norvegicus [12], 322.61%. For the same compound, the Marrow area amounted to 0.89 mm with Rattus norvegicus [7] and 0.86 mm² in the assay on Rattus norvegicus [11]. For the same compound, the Connectivity density with Rattus norvegicus [8] was determined as 55.9 mm**-3; in the assay on Rattus norvegicus [14] it was 66.71 mm**-3. In addition, the Trabecular no. with Rattus norvegicus [10] was 0.58 1/mm. In the assay with Rattus norvegicus [13], this compound yielded a Derived trabecular thickness of 79.5 µm. Moreover, the Directly measured thickness with Rattus norvegicus [15] is 127 µm.
